Results published in ChEMBL document CHEMBL4033712, “Synthesis and biological evaluation of new C-12(α/β)-(N-) sulfamoyl-phenylamino-14-deoxy-andrographolide derivatives as potent anti-cancer agents” (Bioorg Med Chem Lett, 2017).

What was measured:
Assay type in all cases: functional
CCRF-CEM = test: Anticancer activity against human CCRF-CEM cells assessed as cell growth at 10 uM after 48 hrs by sulforhodamine B assay relative to control; conditions: read-out: Activity
Procedure, shortened: (§1)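 Single-dose NCI-60 panel screen: compound added at 10 µM and the culture incubated 48 h. The end point was read by protein staining with sulforhodamine B. The value is percent growth of treated cells relative to untreated control cells, reported as a mean graph across the panel.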

MOLT-4 = test: Anticancer activity against human MOLT4 cells assessed as cell growth at 10 uM after 48 hrs by sulforhodamine B assay relative to control; conditions: MOLT-4, 48 h, read-out: Activity; procedure, shortened: as §1
RPMI-8226 = test: Anticancer activity against human RPMI8226 cells assessed as cell growth at 10 uM after 48 hrs by sulforhodamine B assay relative to control; conditions: RPMI-8226, 48 h, read-out: Activity; procedure, shortened: as §1
SR = test: Anticancer activity against human SR cells assessed as cell growth at 10 uM after 48 hrs by sulforhodamine B assay relative to control; conditions: read-out: Activity
Procedure, shortened: (§2)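 NCI-60 single-dose screen: compound added at 10 µM, cultures incubated 48 h. End point by sulforhodamine B protein-binding dye. Value reported as percent growth of treated cells relative to untreated control cells.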

EKVX = test: Anticancer activity against human EKVX cells assessed as cell growth at 10 uM after 48 hrs by sulforhodamine B assay relative to control; conditions: read-out: Activity; procedure, shortened: as §1
HOP-62 = test: Anticancer activity against human HOP62 cells assessed as cell growth at 10 uM after 48 hrs by sulforhodamine B assay relative to control; conditions: HOP-62, 48 h, read-out: Activity; procedure, shortened: as §1
NCI-H226 = test: Anticancer activity against human NCI-H226 cells assessed as cell growth at 10 uM after 48 hrs by sulforhodamine B assay relative to control; conditions: NCI-H226, 48 h, read-out: Activity; procedure, shortened: as §1
NCI-H522 = test: Anticancer activity against human NCI-H522 cells assessed as cell growth at 10 uM after 48 hrs by sulforhodamine B assay relative to control; conditions: NCI-H522, 48 h, read-out: Activity; procedure, shortened: as §1
HCC 2998 = test: Anticancer activity against human HCC2998 cells assessed as cell growth at 10 uM after 48 hrs by sulforhodamine B assay relative to control; conditions: HCC 2998, 48 h, read-out: Activity; procedure, shortened: as §1
HCT-15 = test: Anticancer activity against human HCT15 cells assessed as cell growth at 10 uM after 48 hrs by sulforhodamine B assay relative to control; conditions: HCT-15, 48 h, read-out: Activity; procedure, shortened: as §1
HT-29 = test: Anticancer activity against human HT-29 cells assessed as cell growth at 10 uM after 48 hrs by sulforhodamine B assay relative to control; conditions: HT-29, 48 h, read-out: Activity; procedure, shortened: as §1
SF-268 = test: Anticancer activity against human SF268 cells assessed as cell growth at 10 uM after 48 hrs by sulforhodamine B assay relative to control; conditions: SF-268, 48 h, read-out: Activity; procedure, shortened: as §1
SF-295 = test: Anticancer activity against human SF295 cells assessed as cell growth at 10 uM after 48 hrs by sulforhodamine B assay relative to control; conditions: SF-295, 48 h, read-out: Activity; procedure, shortened: as §1
U-251 = test: Anticancer activity against human U251 cells assessed as cell growth at 10 uM after 48 hrs by sulforhodamine B assay relative to control; conditions: U-251, 48 h, read-out: Activity; procedure, shortened: as §2
LOX IMVI = test: Anticancer activity against human LOXIMVI cells assessed as cell growth at 10 uM after 48 hrs by sulforhodamine B assay relative to control; conditions: read-out: Activity; procedure, shortened: as §1
Malme-3M = test: Anticancer activity against human MALME-3M cells assessed as cell growth at 10 uM after 48 hrs by sulforhodamine B assay relative to control; conditions: read-out: Activity; procedure, shortened: as §1
M14 = test: Anticancer activity against human M14 cells assessed as cell growth at 10 uM after 48 hrs by sulforhodamine B assay relative to control; conditions: M14, 48 h, read-out: Activity; procedure, shortened: as §1
SK-MEL-2 = test: Anticancer activity against human SK-MEL-2 cells assessed as cell growth at 10 uM after 48 hrs by sulforhodamine B assay relative to control; conditions: SK-MEL-2, 48 h, read-out: Activity; procedure, shortened: as §1
SK-MEL-28 = test: Anticancer activity against human SK-MEL-28 cells assessed as cell growth at 10 uM after 48 hrs by sulforhodamine B assay relative to control; conditions: SK-MEL-28, 48 h, read-out: Activity; procedure, shortened: as §1
UACC-257 = test: Anticancer activity against human UACC257 cells assessed as cell growth at 10 uM after 48 hrs by sulforhodamine B assay relative to control; conditions: UACC-257, 48 h, read-out: Activity; procedure, shortened: as §2
UACC-62 = test: Anticancer activity against human UACC62 cells assessed as cell growth at 10 uM after 48 hrs by sulforhodamine B assay relative to control; conditions: UACC-62, 48 h, read-out: Activity; procedure, shortened: as §2
OVCAR-3 = test: Anticancer activity against human OVCAR3 cells assessed as cell growth at 10 uM after 48 hrs by sulforhodamine B assay relative to control; conditions: OVCAR-3, 48 h, read-out: Activity; procedure, shortened: as §1
OVCAR-5 = test: Anticancer activity against human OVCAR5 cells assessed as cell growth at 10 uM after 48 hrs by sulforhodamine B assay relative to control; conditions: OVCAR-5, 48 h, read-out: Activity; procedure, shortened: as §1
OVCAR-8 = test: Anticancer activity against human OVCAR8 cells assessed as cell growth at 10 uM after 48 hrs by sulforhodamine B assay relative to control; conditions: OVCAR-8, 48 h, read-out: Activity; procedure, shortened: as §1
786-0 = test: Anticancer activity against human 786-0 cells assessed as cell growth at 10 uM after 48 hrs by sulforhodamine B assay relative to control; conditions: 786-0, 48 h, read-out: Activity; procedure, shortened: as §1
ACHN = test: Anticancer activity against human ACHN cells assessed as cell growth at 10 uM after 48 hrs by sulforhodamine B assay relative to control; conditions: read-out: Activity; procedure, shortened: as §1
CAKI-1 = test: Anticancer activity against human Caki1 cells assessed as cell growth at 10 uM after 48 hrs by sulforhodamine B assay relative to control; conditions: CAKI-1, 48 h, read-out: Activity; procedure, shortened: as §1
SN12C = test: Anticancer activity against human SN12C cells assessed as cell growth at 10 uM after 48 hrs by sulforhodamine B assay relative to control; conditions: read-out: Activity; procedure, shortened: as §1
TK-10 = test: Anticancer activity against human TK10 cells assessed as cell growth at 10 uM after 48 hrs by sulforhodamine B assay relative to control; conditions: TK-10, 48 h, read-out: Activity; procedure, shortened: as §2
UO-31 = test: Anticancer activity against human UO31 cells assessed as cell growth at 10 uM after 48 hrs by sulforhodamine B assay relative to control; conditions: UO-31, 48 h, read-out: Activity; procedure, shortened: as §2
PC-3 = test: Anticancer activity against human PC3 cells assessed as cell growth at 10 uM after 48 hrs by sulforhodamine B assay relative to control; conditions: PC-3, 48 h, read-out: Activity; procedure, shortened: as §1
Hs-578T = test: Anticancer activity against human Hs 578T cells assessed as cell growth at 10 uM after 48 hrs by sulforhodamine B assay relative to control; conditions: read-out: Activity; procedure, shortened: as §1
T47D = test: Anticancer activity against human T47D cells assessed as cell growth at 10 uM after 48 hrs by sulforhodamine B assay relative to control; conditions: read-out: Activity; procedure, shortened: as §2

Row | SMILES | growth at 10 µM (CCRF-CEM) | growth at 10 µM (MOLT-4) | growth at 10 µM (RPMI-8226) | growth at 10 µM (SR) | growth at 10 µM (EKVX) | growth at 10 µM (HOP-62) | growth at 10 µM (NCI-H226) | growth at 10 µM (NCI-H522) | growth at 10 µM (HCC 2998) | growth at 10 µM (HCT-15) | growth at 10 µM (HT-29) | growth at 10 µM (SF-268) | growth at 10 µM (SF-295) | growth at 10 µM (U-251) | growth at 10 µM (LOX IMVI) | growth at 10 µM (Malme-3M) | growth at 10 µM (M14) | growth at 10 µM (SK-MEL-2) | growth at 10 µM (SK-MEL-28) | growth at 10 µM (UACC-257) | other results
1 | C=C1CC[C@@H]2[C@](C)(COC(C)=O)[C@H](OC(C)=O)CC[C@@]2(C)[C@H]1CC(Nc1ccc(S(=O)(=O)Nc2ccc(Cl)nn2)cc1)C1=CCOC1=O (some centres undefined) | -10.3% | 0.4% | -19.2% | -5.26% | 87.3% | 47.9% | -10% | -34.5% | 88.5% | -18.4% | -18.3% | 43.3% | 92.8% | -41.2% | -84.6% | 55.3% | 10.7% | 58.3% | 6.66% | 44% | growth at 10 µM (UACC-62): -50%; growth at 10 µM (OVCAR-3): -56.1%; growth at 10 µM (OVCAR-5): 44.6%; growth at 10 µM (OVCAR-8): 16.9%; growth at 10 µM (786-0): 58.8%; growth at 10 µM (ACHN): 16.1%; growth at 10 µM (CAKI-1): 31.8%; growth at 10 µM (SN12C): -27.6%; growth at 10 µM (TK-10): 69.8%; growth at 10 µM (UO-31): 18.4%; growth at 10 µM (PC-3): 38.4%; growth at 10 µM (Hs-578T): 75.6%; growth at 10 µM (T47D): 34.1%
2 | C=C1CC[C@@H]2[C@](C)(COC(C)=O)[C@H](OC(C)=O)CC[C@@]2(C)[C@H]1CC(Nc1ccc(S(=O)(=O)Nc2nccc(C)n2)cc1)C1=CCOC1=O (some centres undefined) | -19.2% | -1.85% | -5.56% | 0.79% | 79.2% | 156% | -12.1% | -50.6% | 68.2% | -42% | -28.2% | 43.2% | 78.7% | 14.6% | -72.9% | -0.7% | 11.2% | 40.1% | -7.05% | 48.5% | growth at 10 µM (UACC-62): 24.2%; growth at 10 µM (OVCAR-3): -45%; growth at 10 µM (OVCAR-5): 26.9%; growth at 10 µM (OVCAR-8): 10.5%; growth at 10 µM (786-0): 32.5%; growth at 10 µM (ACHN): -37.2%; growth at 10 µM (CAKI-1): 61.4%; growth at 10 µM (SN12C): 25.1%; growth at 10 µM (TK-10): 83%; growth at 10 µM (UO-31): 33.4%; growth at 10 µM (PC-3): 41.5%; growth at 10 µM (Hs-578T): 68.6%; growth at 10 µM (T47D): 69.1%
3 | C=C1CC[C@@H]2[C@](C)(COC(C)=O)[C@H](OC(C)=O)CC[C@@]2(C)[C@H]1CC(Nc1ccc(S(=O)(=O)Nc2nc(C)cc(C)n2)cc1)C1=CCOC1=O (some centres undefined) | 2.96% | 24.6% | 2.24% | 22.2% | 74.5% | 103% | 86.7% | 22% | 100% | 49.2% | 46.2% | 93.3% | 97% | 48.2% | -60.6% | 96.3% | 63.8% | 88.5% | 83.5% | 67.9% | growth at 10 µM (UACC-62): 32.9%; growth at 10 µM (OVCAR-3): 44.8%; growth at 10 µM (OVCAR-5): 103%; growth at 10 µM (OVCAR-8): 62%; growth at 10 µM (786-0): 103%; growth at 10 µM (ACHN): 71.6%; growth at 10 µM (CAKI-1): 74%; growth at 10 µM (SN12C): 38.2%; growth at 10 µM (TK-10): 111%; growth at 10 µM (UO-31): 71.2%; growth at 10 µM (PC-3): 65.2%; growth at 10 µM (Hs-578T): 99.8%; growth at 10 µM (T47D): 68.8%
